Results from ChEMBL document CHEMBL4138303, “Discovery and in Vitro Optimization of 3-Sulfamoylbenzamides as ROMK Inhibitors” (ACS Med Chem Lett, 2018).
Positions count from the first letter of the chain named. The source made the active and inactive calls. The rule behind the calls is not given here.

Columns and labels:
[1] = target: Voltage-gated inwardly rectifying potassium channel KCNH2 (Homo sapiens, UniProt Q12809); assay: Displacement of fluorescent-labelled dofetilide from human ERG expressed in HEK293 cell membrane homogenates; type: cell membranes
Chain of Voltage-gated inwardly rectifying potassium channel KCNH2 (Q12809 whole entry): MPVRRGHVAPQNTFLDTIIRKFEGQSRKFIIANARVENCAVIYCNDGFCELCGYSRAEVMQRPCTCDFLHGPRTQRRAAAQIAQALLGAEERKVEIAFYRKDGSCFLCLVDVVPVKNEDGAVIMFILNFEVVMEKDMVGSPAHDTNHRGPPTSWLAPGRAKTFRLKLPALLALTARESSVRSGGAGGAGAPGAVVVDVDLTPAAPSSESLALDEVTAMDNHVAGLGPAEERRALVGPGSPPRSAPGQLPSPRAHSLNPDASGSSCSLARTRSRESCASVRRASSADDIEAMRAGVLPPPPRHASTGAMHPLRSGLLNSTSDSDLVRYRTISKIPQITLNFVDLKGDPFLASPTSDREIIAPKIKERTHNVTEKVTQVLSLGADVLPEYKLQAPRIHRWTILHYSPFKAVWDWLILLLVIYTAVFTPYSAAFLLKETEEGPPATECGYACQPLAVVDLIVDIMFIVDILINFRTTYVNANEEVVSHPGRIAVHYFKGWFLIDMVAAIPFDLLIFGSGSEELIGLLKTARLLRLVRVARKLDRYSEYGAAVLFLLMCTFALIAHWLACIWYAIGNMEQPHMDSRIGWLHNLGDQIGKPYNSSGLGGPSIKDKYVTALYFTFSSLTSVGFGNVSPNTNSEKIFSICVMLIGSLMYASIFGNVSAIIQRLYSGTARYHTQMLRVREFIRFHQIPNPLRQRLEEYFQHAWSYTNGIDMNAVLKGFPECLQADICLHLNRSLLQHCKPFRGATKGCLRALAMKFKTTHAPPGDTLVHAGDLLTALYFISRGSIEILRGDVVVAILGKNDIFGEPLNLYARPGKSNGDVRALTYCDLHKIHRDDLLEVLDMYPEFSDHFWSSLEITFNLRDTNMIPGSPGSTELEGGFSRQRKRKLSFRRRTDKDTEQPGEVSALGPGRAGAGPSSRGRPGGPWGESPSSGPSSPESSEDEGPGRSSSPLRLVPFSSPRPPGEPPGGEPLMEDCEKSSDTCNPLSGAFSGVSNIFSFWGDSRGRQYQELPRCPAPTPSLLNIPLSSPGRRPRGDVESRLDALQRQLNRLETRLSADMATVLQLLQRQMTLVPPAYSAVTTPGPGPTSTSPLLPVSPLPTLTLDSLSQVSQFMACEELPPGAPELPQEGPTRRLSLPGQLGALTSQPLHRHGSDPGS
In short: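 Ki from displacement of a fluorescently labelled dofetilide derivative from membrane homogenates of HEK-293 cells stably expressing hERG (Kv11.1).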

[2] = Apparent intrinsic clearance in human liver microsomes; type: ADME, microsome; settings: read-out: CLH(app)
[3] = Apparent permeability in MDCK2-LE cells; type: ADME, cell-based, Canis lupus familiaris, MDCK-II; settings: dog
[4] = target: T1, ATP-sensitive inward rectifier potassium channel 1 (Homo sapiens, UniProt P48048); assay: Inhibition of human ROMK2 expressed in HEK293 cells after 20 mins by Thallos-AM dye based fluorescence assay; type: cell-based
T1 sequence (P48048 whole entry): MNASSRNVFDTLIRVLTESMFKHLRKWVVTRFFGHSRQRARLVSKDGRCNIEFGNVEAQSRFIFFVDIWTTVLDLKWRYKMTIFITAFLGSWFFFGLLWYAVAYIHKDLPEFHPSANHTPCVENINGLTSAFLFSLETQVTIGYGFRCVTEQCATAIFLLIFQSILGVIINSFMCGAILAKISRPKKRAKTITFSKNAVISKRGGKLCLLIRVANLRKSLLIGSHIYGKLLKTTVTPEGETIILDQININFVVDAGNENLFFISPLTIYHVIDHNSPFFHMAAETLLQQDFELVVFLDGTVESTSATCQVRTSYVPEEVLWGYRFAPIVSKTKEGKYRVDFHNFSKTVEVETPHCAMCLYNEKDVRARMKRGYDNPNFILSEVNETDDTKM

[5] = Octanol-sodium phosphate buffer partition coefficient, log D of the compound at pH 7.4 by shake flask method; type: physicochemical
[6] = target: T2, ATP-sensitive inward rectifier potassium channel 10 (Homo sapiens) (UniProt P78508); assay: Inhibition of Kir4.1 (unknown origin) expressed in CHO cells at 10 uM at -75 mV holding potential by whole cell patch clamp method relative to control; type: cell-based
T2 sequence (whole entry): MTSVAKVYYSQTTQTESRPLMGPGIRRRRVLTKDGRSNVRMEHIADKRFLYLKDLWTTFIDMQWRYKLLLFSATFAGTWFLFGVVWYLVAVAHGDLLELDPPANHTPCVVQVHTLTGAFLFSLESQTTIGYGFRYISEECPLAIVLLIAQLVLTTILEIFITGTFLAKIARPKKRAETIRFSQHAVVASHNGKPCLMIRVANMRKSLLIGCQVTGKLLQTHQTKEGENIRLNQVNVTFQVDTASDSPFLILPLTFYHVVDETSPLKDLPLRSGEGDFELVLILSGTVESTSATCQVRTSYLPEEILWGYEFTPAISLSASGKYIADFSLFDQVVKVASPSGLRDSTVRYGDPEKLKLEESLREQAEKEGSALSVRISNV
In short: (§1)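 Whole-cell patch-clamp recordings in CHO cells stably expressing either Kir2.1 or Kir4.1.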

[7] = target: T3, Kir2.1 (inward rectifier potassium channel 2) (Homo sapiens, UniProt P63252); assay: Inhibition of Kir2.1 (unknown origin) expressed in CHO cells at 10 uM at -75 mV holding potential by whole cell patch clamp method relative to control; type: cell-based; settings: CHO cells expressing Kir2.1; in short: as §1
T3 sequence (P63252 whole entry): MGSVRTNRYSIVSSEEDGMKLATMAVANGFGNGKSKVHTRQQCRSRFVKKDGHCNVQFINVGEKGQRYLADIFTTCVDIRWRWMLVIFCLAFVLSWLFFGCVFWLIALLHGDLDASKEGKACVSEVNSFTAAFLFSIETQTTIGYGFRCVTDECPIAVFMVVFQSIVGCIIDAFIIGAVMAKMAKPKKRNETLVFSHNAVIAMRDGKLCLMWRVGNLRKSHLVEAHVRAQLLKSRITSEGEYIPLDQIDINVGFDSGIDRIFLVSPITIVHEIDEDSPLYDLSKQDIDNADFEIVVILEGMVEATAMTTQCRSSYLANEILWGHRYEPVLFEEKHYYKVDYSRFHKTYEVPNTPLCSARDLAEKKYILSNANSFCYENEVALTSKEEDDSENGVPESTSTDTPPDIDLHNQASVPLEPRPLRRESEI

[8] = target: T4, ATP-sensitive inward rectifier potassium channel 1 (Rattus norvegicus) (UniProt P35560); assay: Inhibition of rat ROMK2 expressed in HEK293 cells at -75 mV holding potential by whole cell patch clamp method; type: cell-based
T4 sequence (whole entry): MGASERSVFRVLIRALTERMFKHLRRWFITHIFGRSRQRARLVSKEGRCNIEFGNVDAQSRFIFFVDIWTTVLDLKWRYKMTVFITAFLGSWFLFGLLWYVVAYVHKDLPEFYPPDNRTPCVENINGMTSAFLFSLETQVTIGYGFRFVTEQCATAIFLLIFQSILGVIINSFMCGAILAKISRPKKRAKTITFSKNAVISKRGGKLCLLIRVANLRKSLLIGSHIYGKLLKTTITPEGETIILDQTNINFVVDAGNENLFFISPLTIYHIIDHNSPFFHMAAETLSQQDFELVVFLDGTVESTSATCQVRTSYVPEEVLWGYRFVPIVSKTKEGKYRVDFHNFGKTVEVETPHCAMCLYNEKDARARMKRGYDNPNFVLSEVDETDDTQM

[9] = target: T1, ATP-sensitive inward rectifier potassium channel 1; assay: Inhibition of human ROMK1 expressed in HEK293 cells at -75 mV holding potential by whole cell patch clamp method; type: cell-based
In short: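 Whole-cell patch clamp on human ROMK1. IC50 comes from a global fit to a five-point concentration-response curve with n≥4 per concentration, reported with 95% CI.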

[10] = target: T5, ATP-sensitive inward rectifier potassium channel 1 (Rattus norvegicus, UniProt P35560); assay: Inhibition of rat ROMK1 expressed in HEK293 cells after 20 mins by Thallos-AM dye based fluorescence assay; type: cell-based
T5 sequence (P35560 whole entry): T4 sequence (whole entry)
In short: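 Thallium (Tl+) flux assay against rat ROMK1, with concentration-response testing up to 30 µM. IC50 values are geometric means of n≥3 replicates unless otherwise indicated and are also reported as pIC50±SD.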

[11] = target: T6, ATP-sensitive inward rectifier potassium channel 1 (Homo sapiens) (UniProt P48048); assay: (§2) Inhibition of human ROMK1 expressed in HEK293 cells after 20 mins by Thallos-AM dye based fluorescence assay; type: cell-based
T6 sequence (whole entry): T1 sequence (P48048 whole entry)
In short: (§3)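 Tl+ flux assay on human or rat ROMK1, run as concentration-response. IC50 is the geometric mean of n≥3 replicates, also given as pIC50±SD. Rat ROMK1 testing went up to 30 µM.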

[12] = target: T1, ATP-sensitive inward rectifier potassium channel 1; assay: as §2; type: cell-based; in short: as §3
[13] = tested on: T7, ATP-sensitive inward rectifier potassium channel 1 (Homo sapiens), P48048 [N171D]; assay: Inhibition of human Kir1.1 N171D mutant expressed in HEK293 cells at 100 to 300 nM at -75 mV holding potential by whole cell patch clamp method; type: cell-based
T7 sequence (whole entry): T1 sequence (P48048 whole entry) with N171D
In short: (§4)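 Whole-cell currents were recorded under voltage clamp in HEK293 cells transiently expressing human ROMK K80M or the human ROMK K80M/N171D double mutant.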

[14] = tested on: T8, ATP-sensitive inward rectifier potassium channel 1 (Homo sapiens), P48048 [K80M]; assay: Inhibition of human Kir1.1 K80M mutant expressed in HEK293 cells at 100 to 300 nM at -75 mV holding potential by whole cell patch clamp method; type: cell-based; in short: as §4
T8 sequence (whole entry): T1 sequence (P48048 whole entry) with K80M

[15] = octanol/sodium phosphate buffer, read-out: logD

SMILES | CLint scaled [2] | Papp ([3]; MDCK, read-out: Papp) | IC50 [4] | logD [5, 15] | IC50 [10] | IC50 ([12]; read-out: IC50) | Ki [1] | also measured
Cc1ccc(NS(=O)(=O)c2cccc(C(=O)NCc3nc(C)no3)c2)cc1 | 9 mL/min/kg | 22 ×10⁻⁶ cm/s | 17000 nM | 2.3 | – | – | > 40000 nM | –
Cc1ccc(NS(=O)(=O)c2cc(C(=O)NCc3cccnc3)ccc2C)cc1 | 120 mL/min/kg | 15 ×10⁻⁶ cm/s | 6500 nM | 3 | – | – | > 40000 nM | inhibition [6]: 19%; inhibition at 10 µM [7]: 13%
COc1ccc(C(=O)NC(C)c2cnn(C)n2)cc1S(=O)(=O)Nc1ccc(Cl)cc1 (single isomer, unassigned; (+)) | – | – | 13000 nM | – | – | – | > 40000 nM | Papp ([3]; mdck-ii): 11 ×10⁻⁶ cm/s; logD ([5]; octanol/water): 2.7
O=[N+]([O-])c1ccc2nc(COCc3nc4ccc([N+](=O)[O-])cc4[nH]3)[nH]c2c1 | – | – | – | – | 420 nM | 744 nM | – | –
COc1ccc(C(=O)NC(C)c2cnn(C)n2)cc1S(=O)(=O)Nc1ccc(Cl)cc1 (single isomer, unassigned; (-)) [listing 2 of 2 here] | – | – | – | – | – | – | – | inhibition [13]: Active; inhibition [8]: inactive; inhibition [14]: Active; inhibition [11]: Dose-dependent effect
COc1ccc(C(=O)NCc2nc(C)no2)cc1S(=O)(=O)Nc1ccc(C)cc1 | 10 mL/min/kg | 8 ×10⁻⁶ cm/s | 1300 nM | 2.3 | – | – | > 40000 nM | –

More lines, in order of falling IC50 [4], values ahead:

CLint scaled [2] | Papp ([3]; MDCK, read-out: Papp) | IC50 [4] | logD [5, 15] | IC50 [10] | IC50 ([12]; read-out: IC50) | SMILES | Ki [1] | also measured
30 mL/min/kg | 20 ×10⁻⁶ cm/s | 440 nM | 2.7 | – | – | Cc1ccc(NS(=O)(=O)c2cc(C(=O)NCc3nc(C)no3)ccc2C)cc1 | > 40000 nM | –
< 8 mL/min/kg | 12 ×10⁻⁶ cm/s | 280 nM | 2.4 | > 30000 nM | 1040 nM | Cc1ccc(C(=O)NCc2cn(C)nn2)cc1S(=O)(=O)Nc1ccc(-c2ccno2)cc1 | > 40000 nM | inhibition [8]: inactive; IC50 [9]: 104 nM; inhibition [11]: Dose-dependent effect; IC50 ([12]; read-out: pIC50 (converted)): 1260 nM
< 8 mL/min/kg | 16 ×10⁻⁶ cm/s | 160 nM | 2.6 | > 30000 nM | 391 nM | COc1ccc(C(=O)NC(C)c2cnn(C)n2)cc1S(=O)(=O)Nc1ccc(Cl)cc1 (single isomer, unassigned; (-)) [listing 1 of 2 here] | 28000 nM | IC50 [9]: 61 nM
25 mL/min/kg | 6 ×10⁻⁶ cm/s | 110 nM | 2.3 | – | – | Cc1noc(CNC(=O)c2ccc(C)c(S(=O)(=O)Nc3ccc(-c4ccno4)cc3)c2)n1 | > 40000 nM | –
< 9 mL/min/kg | 19 ×10⁻⁶ cm/s | 86 nM | 2.9 | – | – | Cc1ccc(C(=O)NCc2cn(C)nn2)cc1S(=O)(=O)Nc1ccc(Cl)cc1 | > 40000 nM | –
35 mL/min/kg | 19 ×10⁻⁶ cm/s | 85 nM | 3 | > 30000 nM | 777 nM | Cc1noc(CNC(=O)c2ccc(C)c(S(=O)(=O)Nc3ccc(Cl)cc3)c2)n1 | > 40000 nM | IC50 [9]: 62 nM; inhibition [11]: Dose-dependent effect
69 mL/min/kg | 10 ×10⁻⁶ cm/s | 35 nM | 2.2 | – | – | Cc1noc(CNC(=O)c2ccc(C)c(S(=O)(=O)Nc3ccc(-c4cnco4)cc3)c2)n1 | > 40000 nM | –
